Legend:
[1] = folding enthalpy; higher = less favourable; fluorescence melt of hairpins on a sequencing array, two-state fit; conditions: sodium 0.088 M
Outline: (§1)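 Melting temperature and folding enthalpy were derived from bootstrapped two-state fits. The fitted temperatures were raised by 9.35 °C to agree with UV melts, and four replicates were combined by inverse variance. The underlying data were Cy3 fluorescence images of library hairpins, with annealed Cy3 and quencher oligos, on a sequenced MiSeq flow cell in 50 mM Na-HEPES pH 8.0, 25 mM NaCl, taken in 2.5 °C steps up to 60 °C, normalised to pre-quench Cy3 and to control constructs.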

[2] = melting temperature; fluorescence melt of hairpins on a sequencing array, two-state fit, raised by 9.35 °C to match UV melts; conditions: sodium 0.088 M
Outline: as §1

Sequence | folding enthalpy [1] | Tm [2]
GATCTTCTCCAAGATC ((((((....)))))) | -29.8 kcal/mol | 41.1 °C
GCAATCCGAAAGGAATGC (((.(((....))).))) | -34.5 kcal/mol | 54.5 °C
GTGTGCGAAAGCATCCAC ((((((....)))..))) | -11 kcal/mol | 33.9 °C
GGCTTGAAAAAGCC (((((....))))) | -31.3 kcal/mol | 59.6 °C
GCAAAAGGAAACTCTTGC ((((.((....)).)))) | -10.8 kcal/mol | 27.4 °C
GTCGAACCGAAAGGTGAC (((..(((....)))))) | -18 kcal/mol | 42 °C
GGAGACGAAAGTCTGTCC ((((((....)))..))) | -11.2 kcal/mol | 34.5 °C
GATCGAGATTTCGATC ((((((....)))))) | -46.7 kcal/mol | 51.8 °C
GGTCTGGCGAAAGCCACC (((..(((....)))))) | -7.45 kcal/mol | 27.1 °C
GATCATGTGGATGATC ((((((....)))))) | -35.2 kcal/mol | 47.3 °C
GCGTTGGGAAACTAGCGC (((.(.(....).).))) | -35.9 kcal/mol | 47.9 °C
GATCCTCCCTAGGATC ((((((....)))))) | -39.7 kcal/mol | 50.8 °C
CAATGGAAACATTG (((((....))))) | -26 kcal/mol | 40.6 °C
GGTGGCGAAAGCCGGACC ((((((....)))..))) | -12.1 kcal/mol | 46.8 °C
GAATACGAAAGTATTTC ((((((....))).))) | -15.8 kcal/mol | 38.3 °C
GTATCCACGAAAGTGTAC (((..(((....)))))) | -10.6 kcal/mol | 21.2 °C
GCTCCAACGAAAGTTAGC (((..(((....)))))) | -11.8 kcal/mol | 27.9 °C
GATCGGCTCTCCGATC ((((((....)))))) | -47.3 kcal/mol | 55.4 °C
GCATCTGGAAACAAATGC ((((.((....)).)))) | -21.8 kcal/mol | 32.6 °C
GCAGGGCCGAAAGGCTGC (((..(((....)))))) | -14.3 kcal/mol | 55.3 °C
GGTCAAGGAAACTTGGTC (..((((....))))..) | -13.9 kcal/mol | 29.7 °C
GGTTGGCCGAAAGGCACC (((..(((....)))))) | -12.8 kcal/mol | 41.4 °C
GCGTTTCTACGC ((((....)))) | -23.3 kcal/mol | 53.8 °C

Sequence | folding enthalpy [1] | Tm [2]
GGGGGTGGAAACGCTCCC (((.(.(....).).))) | -25.9 kcal/mol | 47.1 °C
GCAGTACGAAAGTATTGC (((.(((....))).))) | -45.2 kcal/mol | 52.8 °C
GATCGTATCGACGATC ((((((....)))))) | -35 kcal/mol | 55.2 °C
GTATGCGAAAGCATTTAC ((((((....)))..))) | -8.67 kcal/mol | 30.6 °C
GATCGGGTTCCGATC ((((((...)))))) | -39.1 kcal/mol | 56.8 °C
GCATGGCGAAAGCCCGGC ((..(((....)))..)) | -15.7 kcal/mol | 43.3 °C
GCTCGCGGAAACGTGGGC ((.(.((....)).).)) | -34 kcal/mol | 50.2 °C
GGTGTGTCGAAAGACACC (((..(((....)))))) | -10.2 kcal/mol | 47.8 °C
GATCAATGATTGATC ((((((...)))))) | -29.9 kcal/mol | 40.6 °C
GAAGACGAAAGTCATTTC ((((((....)))..))) | -8.24 kcal/mol | 23.9 °C
GAGTCCGAAAGGAATCTC ((((((....)))..))) | -18.8 kcal/mol | 50.2 °C
GCAATACGAAAGTAGTGC (((.(((....))).))) | -43.8 kcal/mol | 54.7 °C
GTTCCCGAAAGGGCGAAC ((((((....)))..))) | -9.4 kcal/mol | 31.5 °C
GGTCACCGAAAGGTACC (((.(((....)))))) | -19.7 kcal/mol | 47.1 °C
GGGTCAGGAAACTGGTCC ((..(((....)))..)) | -30.1 kcal/mol | 39.9 °C
GTTTTCGCGAAAGCGAAC (((..(((....)))))) | -8.54 kcal/mol | 40.1 °C
CGGGTCGGAAACGAACCG (((.(((....))).))) | -42.8 kcal/mol | 59.6 °C
GGGTAAGGAAACTTGCCC (((.(((....))).))) | -36.6 kcal/mol | 50.5 °C
GGAAAGAAATTTCC (((((....))))) | -18.9 kcal/mol | 29.5 °C
GATTTTGGAAACAAGATC (((.(((....))).))) | -22.4 kcal/mol | 33.6 °C
GAGCAAGGAAACCTGCTC (((((.(....).))))) | -27.6 kcal/mol | 48.5 °C
GGCTTAGGAAACTAAACC ((.((((....)))).)) | -15.7 kcal/mol | 31.8 °C
GGGGTTGGAAACGATCCC (((.(.(....).).))) | -23 kcal/mol | 39.1 °C

Sequence | folding enthalpy [1] | Tm [2]
GCGTTGGGAAACCAACAC (.(((((....))))).) | -14.4 kcal/mol | 42.5 °C
GTACCCCGAAAGGGCTAC (((.(((....))).))) | -14 kcal/mol | 35.7 °C
GCTGGGCGAAAGCGCCGC ((.(.((....)).).)) | -18.2 kcal/mol | 47.4 °C
GACATTGGAAACGATGTC (((((.(....).))))) | -36.1 kcal/mol | 46.7 °C
GGTTGAGGAAACTTGACC (((..((....))..))) | -14.6 kcal/mol | 32.1 °C
GATCTATCCGTAGATC ((((((....)))))) | -30.1 kcal/mol | 43.1 °C
GAGATTGGAAACAATCCC (.(((((....))))).) | -19.6 kcal/mol | 34 °C
GATTACCGAAAGGTCATC (((.(((....))).))) | -28.8 kcal/mol | 38.2 °C
GGACGCGAAAGCGACTCC ((((((....)))..))) | -11.6 kcal/mol | 46.2 °C
GAAATAGGAAACTGTTTC ((((.((....)).)))) | -21.3 kcal/mol | 36.1 °C
GGTACACCGAAAGGTACC (((..(((....)))))) | -20.5 kcal/mol | 41.1 °C
GGCCAAGGAAACCTAGCC (((.(.(....).).))) | -27.2 kcal/mol | 31.3 °C
GATCTCAACCGAGATC ((((((....)))))) | -45.1 kcal/mol | 51.9 °C
GTATTGCGAAAGCATTAC (((.(((....))).))) | -23.7 kcal/mol | 44.9 °C
GACCCCGAAAGGGGCGTC ((((((....)))..))) | -11.7 kcal/mol | 61.4 °C
GCGGAGCGAAAGCTCGC (((.(((....)))))) | -17.6 kcal/mol | 67.4 °C
GTAAACGAAAGTTTGTAC ((((((....)))..))) | -15.1 kcal/mol | 27.6 °C
GCAAAGCGAAAGCATAGC ((.(.((....)).).)) | -9.41 kcal/mol | 33.4 °C
GCTCCGGGAAACCGAAGC (((.(((....))).))) | -27.9 kcal/mol | 47.5 °C
GTGCTCGAAAGAGACAC ((((((....))).))) | -22.4 kcal/mol | 47.3 °C
CGGTCGGAAACGAGCCCG ((((((....)))..))) | -14 kcal/mol | 37.5 °C
GATCTAATACTAGATC ((((((....)))))) | -30.1 kcal/mol | 37.4 °C
GGTGAGGGAAACTTCGCC ((.((.(....).)).)) | -23.7 kcal/mol | 35.7 °C

Sequence | folding enthalpy [1] | Tm [2]
GCTACACCGAAAGGTAGC (((..(((....)))))) | -22.7 kcal/mol | 47.1 °C
GTCTCCGAAAGGACAGAC ((((((....)))..))) | -17.3 kcal/mol | 37.2 °C
GATCATCTTAATGATC ((((((....)))))) | -36.5 kcal/mol | 49 °C
GTATCGCCGAAAGGCTAC (((..(((....)))))) | -6.58 kcal/mol | 32.9 °C
GCGACAGATCGC ((((....)))) | -20.7 kcal/mol | 47.9 °C
GAGTGACGAAAGTCCTC (((.(((....)))))) | -19.5 kcal/mol | 47.9 °C
GATATTGGAAACAATATC (((((((....))))))) | -45.2 kcal/mol | 48.8 °C
GGGTTGAAAAACCC (((((....))))) | -29.5 kcal/mol | 55.5 °C
GGGAATCGAAAGATGCCC (((.(((....))).))) | -44.3 kcal/mol | 54.6 °C
GTCGTCCCGAAAGGGGAC (((..(((....)))))) | -11.7 kcal/mol | 45.1 °C
GCATCGGGAAACCGACAC (..((((....))))..) | -11.9 kcal/mol | 25.8 °C
GTGTCAGGAAACTGATGC (..((((....))))..) | -21.1 kcal/mol | 38.3 °C
GTTGCGTCGAAAGACAAC (((..(((....)))))) | -13.8 kcal/mol | 30.3 °C
GAGTCTCCGAAAGGACTC (((..(((....)))))) | -21.8 kcal/mol | 39 °C
GCGCAGGGAAACCCACGC (((..((....))..))) | -26.7 kcal/mol | 43.9 °C
GATCATGACTATGATC ((((((....)))))) | -48.6 kcal/mol | 54.2 °C
GCCACACCGAAAGGTGGC (((..(((....)))))) | -12.3 kcal/mol | 55.6 °C
GCAGCGCGAAAGCCATGC (((..((....))..))) | -14.9 kcal/mol | 45.1 °C
GATCATGGAAATGATC ((((((....)))))) | -36 kcal/mol | 52.4 °C
GGTTTGGGAAACCGAACC ((((.((....)).)))) | -34.2 kcal/mol | 52.3 °C
GATTTCCGAAAGGATATC (((.(((....))).))) | -24.6 kcal/mol | 42 °C
GCAAGGAAACTTGC (((((....))))) | -26.6 kcal/mol | 53.3 °C
GCTTGACGAAAGTCTAGC (((.(((....))).))) | -35.2 kcal/mol | 55.2 °C

Reference: the array DNA melting data of Ke et al. (doi:10.1101/2024.01.08.574731)
